Reference: the M2OR odorant receptor database

Key:
Settings in all cases: stereoisomer not certain
OR13C2 (Homo sapiens) = biological target: T1, OR13C2 (Homo sapiens) (UniProt Q8NGS9)
T1 sequence (whole entry): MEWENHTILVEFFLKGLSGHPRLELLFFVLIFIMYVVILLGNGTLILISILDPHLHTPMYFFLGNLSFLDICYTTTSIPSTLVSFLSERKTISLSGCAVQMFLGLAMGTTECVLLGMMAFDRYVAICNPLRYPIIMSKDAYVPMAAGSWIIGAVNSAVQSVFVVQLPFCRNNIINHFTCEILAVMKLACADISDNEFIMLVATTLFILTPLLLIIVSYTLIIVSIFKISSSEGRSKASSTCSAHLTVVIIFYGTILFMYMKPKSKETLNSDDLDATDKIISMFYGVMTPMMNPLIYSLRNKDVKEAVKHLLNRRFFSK
Outline: (§1)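 Each receptor–molecule pair is labelled responsive or non-responsive (inactive) according to whether the original authors judged the measured signal statistically different from baseline. The data were taken from the main text and supplementary material of published papers and checked for typos and inconsistencies. Assay methods differed by source, with transient luciferase assays in mammalian cell lines being common.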

OR13C3 (Homo sapiens) = biological target: T2, OR13C3 (Homo sapiens) (UniProt Q8NGS6)
T2 sequence (whole entry): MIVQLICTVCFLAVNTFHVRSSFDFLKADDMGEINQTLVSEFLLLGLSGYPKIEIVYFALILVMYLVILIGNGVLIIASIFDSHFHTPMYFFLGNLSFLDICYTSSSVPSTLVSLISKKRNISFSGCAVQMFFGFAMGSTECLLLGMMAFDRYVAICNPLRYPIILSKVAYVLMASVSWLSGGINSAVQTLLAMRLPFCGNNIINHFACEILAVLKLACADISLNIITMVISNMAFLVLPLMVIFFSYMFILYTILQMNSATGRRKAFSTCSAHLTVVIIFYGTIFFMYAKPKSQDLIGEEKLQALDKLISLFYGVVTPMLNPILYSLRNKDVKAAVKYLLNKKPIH
Outline: as §1

OR13C4 (Homo sapiens) = biological target: T3, OR13C4 (Homo sapiens) (UniProt Q8NGS5)
T3 sequence (whole entry): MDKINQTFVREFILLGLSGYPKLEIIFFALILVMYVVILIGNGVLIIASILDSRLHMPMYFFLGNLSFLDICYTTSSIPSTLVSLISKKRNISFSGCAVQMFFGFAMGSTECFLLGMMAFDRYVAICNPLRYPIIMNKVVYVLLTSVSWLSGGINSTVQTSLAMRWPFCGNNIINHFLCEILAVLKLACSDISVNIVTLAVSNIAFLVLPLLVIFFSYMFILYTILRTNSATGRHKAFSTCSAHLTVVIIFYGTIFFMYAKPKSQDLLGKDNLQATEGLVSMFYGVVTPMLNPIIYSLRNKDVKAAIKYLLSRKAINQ
Outline: as §1

OR13C5 (Homo sapiens) = biological target: T4, OR13C5 (Homo sapiens) (UniProt Q8NGS8)
T4 sequence (whole entry): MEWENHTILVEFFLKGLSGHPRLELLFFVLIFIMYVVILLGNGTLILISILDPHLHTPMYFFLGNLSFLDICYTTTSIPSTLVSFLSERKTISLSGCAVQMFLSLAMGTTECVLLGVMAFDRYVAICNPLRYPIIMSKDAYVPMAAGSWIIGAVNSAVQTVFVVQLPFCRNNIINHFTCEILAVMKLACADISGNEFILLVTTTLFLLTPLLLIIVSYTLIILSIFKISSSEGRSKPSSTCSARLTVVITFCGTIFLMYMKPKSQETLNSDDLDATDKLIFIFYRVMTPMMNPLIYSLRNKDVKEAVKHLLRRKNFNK
Outline: as §1

OR13C7 (Homo sapiens) = OR13C7 (Homo sapiens) (UniProt P0DN81)
Outline: as §1

OR13C8 (Homo sapiens) = biological target: T5, OR13C8 (Homo sapiens) (UniProt Q8NGS7)
T5 sequence (whole entry): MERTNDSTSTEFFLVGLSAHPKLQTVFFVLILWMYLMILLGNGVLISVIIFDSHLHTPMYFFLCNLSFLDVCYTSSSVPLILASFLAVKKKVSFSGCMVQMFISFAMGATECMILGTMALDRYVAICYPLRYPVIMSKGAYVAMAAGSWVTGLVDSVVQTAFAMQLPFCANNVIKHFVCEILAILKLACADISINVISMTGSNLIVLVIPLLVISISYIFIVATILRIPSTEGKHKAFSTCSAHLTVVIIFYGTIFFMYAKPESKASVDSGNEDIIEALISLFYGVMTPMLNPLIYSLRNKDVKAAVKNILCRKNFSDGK
Outline: as §1

OR13C9 (Homo sapiens) = biological target: T6, OR13C9 (Homo sapiens) (UniProt Q8NGT0)
T6 sequence (whole entry): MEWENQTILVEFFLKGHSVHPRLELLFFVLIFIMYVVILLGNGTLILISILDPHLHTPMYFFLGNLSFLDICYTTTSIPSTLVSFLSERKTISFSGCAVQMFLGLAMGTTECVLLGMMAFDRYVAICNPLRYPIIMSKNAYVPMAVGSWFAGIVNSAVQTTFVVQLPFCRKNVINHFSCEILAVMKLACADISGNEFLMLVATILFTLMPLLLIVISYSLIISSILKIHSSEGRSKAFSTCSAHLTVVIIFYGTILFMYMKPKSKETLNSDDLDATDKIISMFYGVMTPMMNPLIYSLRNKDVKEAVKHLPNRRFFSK
Outline: as §1

OR13D1 (Homo sapiens) = biological target: T7, OR13D1 (Homo sapiens) (UniProt Q8NGV5)
T7 sequence (whole entry): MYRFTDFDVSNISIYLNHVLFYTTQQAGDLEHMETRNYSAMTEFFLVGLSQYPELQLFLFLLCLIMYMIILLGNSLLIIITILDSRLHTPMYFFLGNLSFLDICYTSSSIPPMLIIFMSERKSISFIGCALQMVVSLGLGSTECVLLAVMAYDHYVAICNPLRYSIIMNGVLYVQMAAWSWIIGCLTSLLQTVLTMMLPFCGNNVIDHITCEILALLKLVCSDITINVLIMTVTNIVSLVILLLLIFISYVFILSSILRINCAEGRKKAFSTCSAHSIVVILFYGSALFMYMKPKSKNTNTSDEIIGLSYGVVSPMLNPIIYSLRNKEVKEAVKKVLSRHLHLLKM
Outline: as §1

OR13F1 (Homo sapiens) = biological target: T8, OR13F1 (Homo sapiens) (UniProt Q8NGS4)
T8 sequence (whole entry): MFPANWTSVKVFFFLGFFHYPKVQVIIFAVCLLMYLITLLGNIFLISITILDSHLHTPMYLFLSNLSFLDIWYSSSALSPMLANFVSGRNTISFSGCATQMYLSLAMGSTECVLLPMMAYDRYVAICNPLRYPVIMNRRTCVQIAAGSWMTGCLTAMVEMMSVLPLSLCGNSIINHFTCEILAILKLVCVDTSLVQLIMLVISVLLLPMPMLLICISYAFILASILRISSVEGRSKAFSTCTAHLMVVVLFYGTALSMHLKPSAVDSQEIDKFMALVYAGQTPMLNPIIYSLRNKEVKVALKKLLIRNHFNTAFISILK
Outline: as §1

OR13G1 (Homo sapiens) = biological target: T9, OR13G1 (Homo sapiens) (UniProt Q8NGZ3)
T9 sequence (whole entry): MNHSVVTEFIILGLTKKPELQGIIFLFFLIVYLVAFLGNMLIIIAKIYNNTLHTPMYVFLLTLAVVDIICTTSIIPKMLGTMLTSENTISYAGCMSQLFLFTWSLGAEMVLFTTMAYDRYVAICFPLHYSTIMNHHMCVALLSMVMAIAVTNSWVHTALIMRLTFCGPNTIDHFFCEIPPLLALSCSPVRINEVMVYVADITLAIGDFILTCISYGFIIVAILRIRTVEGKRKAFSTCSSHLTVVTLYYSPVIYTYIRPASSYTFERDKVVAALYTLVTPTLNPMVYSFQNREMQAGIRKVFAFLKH
Outline: as §1

OR13H1 (Homo sapiens) = biological target: T10, OR13H1 (Homo sapiens) (UniProt Q8NG92)
T10 sequence (whole entry): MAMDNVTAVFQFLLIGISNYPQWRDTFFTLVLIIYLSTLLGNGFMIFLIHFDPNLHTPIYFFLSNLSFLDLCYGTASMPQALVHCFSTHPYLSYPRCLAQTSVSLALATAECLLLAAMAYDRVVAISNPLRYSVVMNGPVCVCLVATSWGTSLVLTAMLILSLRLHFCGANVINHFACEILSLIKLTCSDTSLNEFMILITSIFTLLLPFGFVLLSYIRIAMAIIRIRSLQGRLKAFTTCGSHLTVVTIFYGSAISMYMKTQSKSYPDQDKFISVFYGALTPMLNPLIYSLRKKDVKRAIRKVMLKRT
Outline: as §1

OR13J1 (Homo sapiens) = biological target: T11, OR13J1 (Homo sapiens) (UniProt Q8NGT2)
T11 sequence (whole entry): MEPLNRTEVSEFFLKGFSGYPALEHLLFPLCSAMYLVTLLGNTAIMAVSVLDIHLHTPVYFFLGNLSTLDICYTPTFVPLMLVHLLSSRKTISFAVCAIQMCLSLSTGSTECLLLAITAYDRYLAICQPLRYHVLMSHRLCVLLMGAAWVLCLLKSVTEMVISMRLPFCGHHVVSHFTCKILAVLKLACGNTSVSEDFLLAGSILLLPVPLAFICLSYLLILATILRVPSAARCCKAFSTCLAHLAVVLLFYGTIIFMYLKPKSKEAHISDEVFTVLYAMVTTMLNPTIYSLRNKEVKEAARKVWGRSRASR
Outline: as §1

OR14A16 (Homo sapiens) = biological target: T12, OR14A16 (Homo sapiens) (UniProt Q8NHC5)
T12 sequence (whole entry): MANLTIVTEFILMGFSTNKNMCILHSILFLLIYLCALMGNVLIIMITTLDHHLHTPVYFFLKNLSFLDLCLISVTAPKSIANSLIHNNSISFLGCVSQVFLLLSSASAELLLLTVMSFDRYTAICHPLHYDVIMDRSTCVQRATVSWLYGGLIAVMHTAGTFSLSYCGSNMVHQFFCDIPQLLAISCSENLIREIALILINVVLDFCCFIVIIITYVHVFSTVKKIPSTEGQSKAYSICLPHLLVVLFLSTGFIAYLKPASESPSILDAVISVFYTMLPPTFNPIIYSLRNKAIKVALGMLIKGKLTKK
Outline: as §1

OR14A2 (Homo sapiens) = biological target: T13, OR14A2 (Homo sapiens) (UniProt Q96R54)
T13 sequence (whole entry): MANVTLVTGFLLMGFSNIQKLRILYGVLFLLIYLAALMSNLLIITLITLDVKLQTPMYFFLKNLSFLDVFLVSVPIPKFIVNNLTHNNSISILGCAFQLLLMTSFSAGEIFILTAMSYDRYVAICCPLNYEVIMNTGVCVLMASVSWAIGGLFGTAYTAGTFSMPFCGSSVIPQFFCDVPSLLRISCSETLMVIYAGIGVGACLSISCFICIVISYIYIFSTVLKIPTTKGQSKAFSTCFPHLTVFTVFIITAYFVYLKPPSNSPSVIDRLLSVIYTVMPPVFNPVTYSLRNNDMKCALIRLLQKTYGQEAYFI
Outline: as §1

OR14C36 (Homo sapiens) = biological target: T14, OR14C36 (Homo sapiens) (UniProt Q8NHC7)
T14 sequence (whole entry): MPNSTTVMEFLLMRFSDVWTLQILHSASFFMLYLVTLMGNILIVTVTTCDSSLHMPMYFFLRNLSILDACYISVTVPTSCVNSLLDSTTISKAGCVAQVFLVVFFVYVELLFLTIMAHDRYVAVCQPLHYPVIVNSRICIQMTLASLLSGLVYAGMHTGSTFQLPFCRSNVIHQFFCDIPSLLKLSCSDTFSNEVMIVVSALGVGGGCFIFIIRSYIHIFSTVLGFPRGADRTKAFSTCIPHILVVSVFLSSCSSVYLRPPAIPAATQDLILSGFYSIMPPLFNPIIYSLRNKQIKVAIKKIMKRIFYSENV
Outline: as §1

OR14I1 (Homo sapiens) = biological target: T15, OR14I1 (Homo sapiens) (UniProt A6ND48)
T15 sequence (whole entry): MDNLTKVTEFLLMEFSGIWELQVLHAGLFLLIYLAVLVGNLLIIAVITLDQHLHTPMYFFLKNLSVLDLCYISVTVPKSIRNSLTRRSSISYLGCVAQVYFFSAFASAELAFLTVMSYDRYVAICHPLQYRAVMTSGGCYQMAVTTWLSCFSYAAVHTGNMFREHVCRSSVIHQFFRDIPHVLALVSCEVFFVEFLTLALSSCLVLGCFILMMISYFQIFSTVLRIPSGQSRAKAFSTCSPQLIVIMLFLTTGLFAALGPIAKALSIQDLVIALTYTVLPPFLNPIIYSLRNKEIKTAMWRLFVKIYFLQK
Outline: as §1

OR14J1 (Homo sapiens) = biological target: T16, OR14J1 (Homo sapiens) (UniProt Q9UGF5)
T16 sequence (whole entry): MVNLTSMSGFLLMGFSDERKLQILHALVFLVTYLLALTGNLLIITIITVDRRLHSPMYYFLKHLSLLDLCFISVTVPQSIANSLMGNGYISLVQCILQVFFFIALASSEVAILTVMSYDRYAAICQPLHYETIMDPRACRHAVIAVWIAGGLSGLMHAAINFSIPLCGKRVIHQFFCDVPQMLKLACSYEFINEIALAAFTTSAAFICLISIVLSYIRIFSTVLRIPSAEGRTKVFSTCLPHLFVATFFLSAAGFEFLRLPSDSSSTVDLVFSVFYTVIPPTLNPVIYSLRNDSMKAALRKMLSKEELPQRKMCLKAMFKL
Outline: as §1

OR14K1 (Homo sapiens) = biological target: T17, OR14K1 (Homo sapiens) (UniProt Q8NGZ2)
T17 sequence (whole entry): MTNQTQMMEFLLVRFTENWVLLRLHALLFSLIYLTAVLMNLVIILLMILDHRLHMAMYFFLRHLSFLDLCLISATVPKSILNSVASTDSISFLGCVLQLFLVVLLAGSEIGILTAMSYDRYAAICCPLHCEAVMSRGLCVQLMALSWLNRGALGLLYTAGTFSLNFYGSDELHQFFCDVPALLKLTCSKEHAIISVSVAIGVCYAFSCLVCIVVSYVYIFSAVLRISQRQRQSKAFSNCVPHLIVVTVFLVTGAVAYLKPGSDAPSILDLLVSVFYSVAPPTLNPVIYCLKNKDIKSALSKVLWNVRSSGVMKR
Outline: as §1

OR1A1 (Homo sapiens) = biological target: T18, OR1A1 (Homo sapiens) (UniProt Q9P1Q5)
T18 sequence (whole entry): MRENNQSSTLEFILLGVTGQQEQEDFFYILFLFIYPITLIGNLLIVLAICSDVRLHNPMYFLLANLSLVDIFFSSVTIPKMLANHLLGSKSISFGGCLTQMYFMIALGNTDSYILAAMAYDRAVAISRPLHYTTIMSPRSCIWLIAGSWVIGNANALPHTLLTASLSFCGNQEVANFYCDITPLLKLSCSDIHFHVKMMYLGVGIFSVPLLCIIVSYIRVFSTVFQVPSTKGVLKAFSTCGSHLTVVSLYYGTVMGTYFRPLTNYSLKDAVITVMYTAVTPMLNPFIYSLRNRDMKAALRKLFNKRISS
Outline: as §1

Measured: odorant receptor agonist call;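 further: active if original authors judged signal statistically different from baseline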

Chain of OR13C7 (Homo sapiens) (P0DN81 whole entry): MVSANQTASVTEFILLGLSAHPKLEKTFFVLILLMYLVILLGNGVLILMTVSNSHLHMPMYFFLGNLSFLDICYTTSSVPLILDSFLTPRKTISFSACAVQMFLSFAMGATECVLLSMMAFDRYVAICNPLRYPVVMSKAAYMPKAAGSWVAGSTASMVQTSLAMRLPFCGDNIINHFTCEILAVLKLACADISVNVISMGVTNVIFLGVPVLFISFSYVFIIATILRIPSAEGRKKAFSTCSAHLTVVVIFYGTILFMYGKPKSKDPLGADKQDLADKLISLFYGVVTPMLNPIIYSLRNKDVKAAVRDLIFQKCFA

CC(=O)c1c(C)c([N+](=O)[O-])c(C(C)(C)C)c([N+](=O)[O-])c1C
inactive: all assays above
